Data from ChEMBL document CHEMBL2021809, “Synthesis, biological evaluation and molecular modeling study of pyrazole and pyrazoline derivatives as selective COX-2 inhibitors and anti-inflammatory agents. Part 2” (Bioorg Med Chem, 2012).

Key:
[1] = target: T1, Prostaglandin G/H synthase 1 (Ovis aries, UniProt P05979); assay: Inhibition of ovine COX1 by enzyme immuno assay
T1 sequence (P05979 whole entry): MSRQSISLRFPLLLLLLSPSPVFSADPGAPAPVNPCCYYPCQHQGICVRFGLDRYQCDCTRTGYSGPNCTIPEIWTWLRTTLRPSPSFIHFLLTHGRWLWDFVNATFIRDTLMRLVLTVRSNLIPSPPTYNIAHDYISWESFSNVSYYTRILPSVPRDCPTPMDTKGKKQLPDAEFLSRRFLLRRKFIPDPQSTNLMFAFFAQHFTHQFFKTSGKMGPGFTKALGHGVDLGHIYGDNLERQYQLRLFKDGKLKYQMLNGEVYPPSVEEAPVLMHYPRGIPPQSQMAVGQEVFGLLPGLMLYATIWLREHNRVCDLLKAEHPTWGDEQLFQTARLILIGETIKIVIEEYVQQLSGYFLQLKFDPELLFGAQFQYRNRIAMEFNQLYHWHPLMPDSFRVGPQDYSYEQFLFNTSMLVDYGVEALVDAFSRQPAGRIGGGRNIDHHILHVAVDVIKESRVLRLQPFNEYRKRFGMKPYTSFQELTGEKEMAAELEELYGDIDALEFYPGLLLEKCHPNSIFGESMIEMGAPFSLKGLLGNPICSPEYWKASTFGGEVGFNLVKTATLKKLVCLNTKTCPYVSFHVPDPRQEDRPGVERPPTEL

Rattus norvegicus [2] = assay: Antiinflammatory activity in rat assessed as inhibition of carrageenan-induced foot paw edema at 200 mg/kg, ip measured after 2 hrs; format: functional; settings: route intraperitoneal
Procedure, shortened: (§1)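 Edema was induced in the rat paw with carrageenan. The read-out was percent reduction of edema at 2 h for each single dose. Test doses were 100 and 200 mg/kg. The reference agent was given at 50 and 100 mg/kg ip.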

Rattus norvegicus [3] = assay: Antiinflammatory activity in ip dosed rat assessed as inhibition of carrageenan-induced foot paw edema measured after 2 hrs; format: functional
Rattus norvegicus [4] = assay: Antiinflammatory activity in rat assessed as inhibition of carrageenan-induced foot paw edema at 100 mg/kg, ip measured after 2 hrs; format: functional; settings: route intraperitoneal; procedure, shortened: as §1
Rattus norvegicus [5] = assay: Antiinflammatory activity in rat assessed as inhibition of carrageenan-induced foot paw edema at 50 mg/kg, ip measured after 2 hrs; format: functional; settings: route intraperitoneal; procedure, shortened: as §1

Row | Structure (SMILES) | IC50 [1] [µM] | inhibition in vivo at 200 mg/kg (Rattus norvegicus [2]) [%] | ED50 (Rattus norvegicus [3]) [µmol/kg] | inhibition in vivo at 100 mg/kg (Rattus norvegicus [4]) [%] | inhibition in vivo at 50 mg/kg (Rattus norvegicus [5]) [%]
1 | O=C(/C(=C/c1ccc(O)cc1)C(=O)C(F)(F)F)c1ccc(Cl)cc1 | > 50 | 78.9 | 366 | 39.2 | 
2 | FC(F)(F)c1[nH]nc(-c2ccc(Cl)cc2)c1Cc1ccccc1 | > 50 |  |  |  | 
3 | Oc1ccccc1/C=C1\C(c2ccc(Cl)cc2)=NN=C1C(F)(F)F | > 50 |  |  |  | 
4 | COc1ccc(/C=C2\C(c3ccc(Cl)cc3)=NN=C2C(F)(F)F)cc1OC | > 50 | 88.7 | 298 | 42 | 
5 | Oc1ccc(/C=C2\C(c3ccc(Cl)cc3)=NN=C2C(F)(F)F)cc1 | > 50 | 81.4 | 370 | 35.3 | 
6 | FC(F)(F)c1nn(-c2ccccc2)c(-c2ccc(Cl)cc2)c1/C=N/c1ccc(Br)cc1 | > 50 | 61.1 | 335 | 25.2 | 
7 | Cc1ccc(C2=NNC3(C2)C(=O)Nc2ccc(F)cc23)cc1 (centres undefined) | > 50 |  |  |  | 
8 | FC(F)(F)C1=NN=C(c2ccc(Cl)cc2)/C1=C\c1ccco1 | > 50 |  |  |  | 
9 | O=[N+]([O-])c1ccc(/N=C/c2c(C(F)(F)F)nn(-c3ccccc3)c2-c2ccc(Cl)cc2)cc1 | > 50 | 86.7 | 243 | 43.7 | 
10 | COc1ccc(/C=C2\C(c3ccc(Cl)cc3)=NN=C2C(F)(F)F)cc1 | > 50 | 69.1 | 405 | 33.4 | 
11 | FC(F)(F)c1cc(/N=C/c2c(C(F)(F)F)nn(-c3ccccc3)c2-c2ccc(Cl)cc2)cc(C(F)(F)F)c1 | > 50 | 89.3 | 170 | 52 | 
12 | O=C(/C(=C/c1ccco1)C(=O)C(F)(F)F)c1ccc(Cl)cc1 | > 50 |  |  |  | 
13 | O=C1Nc2ccc(F)cc2C12CC(c1ccc(Br)cc1)=NN2 (centres undefined) | > 50 |  |  |  | 
14 | O=C(/C(=C/c1ccccc1O)C(=O)C(F)(F)F)c1ccc(Cl)cc1 | > 50 |  |  |  | 
15 | COc1ccc(/C=C(/C(=O)c2ccc(Cl)cc2)C(=O)C(F)(F)F)cc1 | > 50 | 52.4 | 528 | 26.3 | 
16 | FC(F)(F)c1nn(-c2ccccc2)c(-c2ccc(Cl)cc2)c1/C=N/c1ccccc1Cl | > 50 |  |  |  | 
17 | COc1ccc(/C=C(/C(=O)c2ccc(Cl)cc2)C(=O)C(F)(F)F)cc1OC | > 50 | 80.2 | 321 | 38.7 | 
18 | N#CC(C#N)=Cc1c(C(F)(F)F)nn(-c2ccccc2)c1-c1ccc(Cl)cc1 | > 50 |  |  |  | 
19 | O=[N+]([O-])c1cccc(/C=C2\C(c3ccc(Cl)cc3)=NN=C2C(F)(F)F)c1 | > 50 | 84.5 | 318 | 37.6 | 
20 | O=C(O)Cc1ccccc1Nc1c(Cl)cccc1Cl [DICLOFENAC SODIUM] |  |  | 198 | 87.3 | 48.7
21 | O=C(/C(=C/c1cccc([N+](=O)[O-])c1)C(=O)C(F)(F)F)c1ccc(Cl)cc1 | > 50 | 80 | 343 | 37.9 | 
22 | Cc1ccc(-c2cc(C(F)(F)F)nn2-c2ccc(S(N)(=O)=O)cc2)cc1 [CELECOXIB] |  |  | 185 | 83 | 57
